These results are taken from ChEMBL document CHEMBL1765069, “Decahydroquinoline amides as highly selective CB2 agonists: role of selectivity on in vivo efficacy in a rodent model of analgesia” (Bioorg Med Chem Lett, 2011).

Where “and” joins values, the source holds several entries; their conditions need not be identical. Equal values may be shown once.

The target of experiment [1] is T1, Cannabinoid receptor 2 (Homo sapiens, UniProt P34972). The experiment in a line: Agonist activity at human CB2 receptor expressed in CHOK1 cells assessed as inhibition of forskolin-induced cAMP production treated 15 mins before forskolin challenge measured after 1 hr by HTRF assay. It is filed as functional, cell-based, CHO-K1. Summed up: (§1)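 CHO-K1 cells (1000 per well) expressing human or rat CB1 or CB2 were preincubated with compound for 15 min at room temperature. Forskolin was then added at its EC70 for 30 min at room temperature. cAMP was detected by HTRF (d2-cAMP plus anti-cAMP cryptate) after a final 1 h incubation at room temperature. Values are reported as IC50 with % Emax.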
T1 sequence (P34972 whole entry): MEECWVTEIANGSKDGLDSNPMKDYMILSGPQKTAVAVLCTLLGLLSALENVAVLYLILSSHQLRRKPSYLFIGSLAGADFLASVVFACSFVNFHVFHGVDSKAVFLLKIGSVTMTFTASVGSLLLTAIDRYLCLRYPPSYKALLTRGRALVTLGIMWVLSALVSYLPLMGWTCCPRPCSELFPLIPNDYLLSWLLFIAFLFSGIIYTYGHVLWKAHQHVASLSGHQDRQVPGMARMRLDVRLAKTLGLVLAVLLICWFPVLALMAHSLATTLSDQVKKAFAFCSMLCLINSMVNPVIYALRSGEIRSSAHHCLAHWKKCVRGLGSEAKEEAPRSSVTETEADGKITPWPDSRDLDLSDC

The target in experiment [2] is T2, Cannabinoid receptor 1 (Homo sapiens, UniProt P21554). In words: Agonist activity at human CB1 receptor expressed in CHOK1 cells assessed as inhibition of forskolin-induced cAMP production treated 15 mins before forskolin challenge measured after 1 hr by HTRF assay. The experiment is classed as functional, cell-based, CHO-K1. An outline of the steps:
as §1
In general terms: Changes in cAMP serve as a functional read-out for many G protein-coupled receptors.

For experiment [3], the target named is T1, Cannabinoid receptor 2. The experiment in a line: Agonist activity at human CB2 receptor expressed in CHOK1 cells assessed as inhibition of forskolin-induced cAMP production treated 15 mins before forskolin challenge measured after 1 hr by HTRF assay relative to control. Conditions: CHO-K1. The experiment is classed as functional, cell-based. Summed up: (§2)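 CHO-K1 cells (1000 per well) expressing human or rat CB1 or CB2 were preincubated with compound at room temperature for 15 min. Forskolin at EC70 was then added for a further 30 min at room temperature. cAMP was read by HTRF (d2-cAMP plus anti-cAMP-cryptate, final 1 h at room temperature). IC50 and % Emax were reported.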

Experiment [4] concerns the target T2, Cannabinoid receptor 1. The experiment in a line: Agonist activity at human CB1 receptor expressed in CHOK1 cells assessed as inhibition of forskolin-induced cAMP production treated 15 mins before forskolin challenge measured after 1 hr by HTRF assay relative to control. Conditions: CHO-K1. The experiment is classed as functional, cell-based. Summed up: as §2

T2 sequence (P21554 whole entry): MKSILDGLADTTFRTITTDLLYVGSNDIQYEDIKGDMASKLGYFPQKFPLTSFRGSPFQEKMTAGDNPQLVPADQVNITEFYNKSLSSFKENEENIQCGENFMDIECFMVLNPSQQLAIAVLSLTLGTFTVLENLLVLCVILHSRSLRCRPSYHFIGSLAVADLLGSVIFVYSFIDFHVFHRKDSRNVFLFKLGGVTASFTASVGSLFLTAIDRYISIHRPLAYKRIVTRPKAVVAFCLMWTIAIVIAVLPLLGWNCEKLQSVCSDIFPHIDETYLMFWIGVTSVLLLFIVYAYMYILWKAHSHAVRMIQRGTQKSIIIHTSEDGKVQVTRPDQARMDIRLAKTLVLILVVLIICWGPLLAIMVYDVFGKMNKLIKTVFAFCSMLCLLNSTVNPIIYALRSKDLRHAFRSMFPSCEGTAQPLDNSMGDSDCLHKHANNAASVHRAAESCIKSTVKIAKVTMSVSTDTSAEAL

With `O=C(c1csc(-c2ccncc2)n1)N1CCC(O)(c2ccccc2)[C@@H]2CCCC[C@@H]21` (stereo partly drawn) [listing 1 of 2 here], the half-maximal inhibitory concentration (IC50) (commonly the midpoint of a concentration-inhibition curve) is 5220 nM and 597 nM on Cannabinoid receptor 2 [1]; above 17000 nM at Cannabinoid receptor 1 [2].
Take `O=C(c1cc(-c2ccccc2F)n[nH]1)N1CC[C@](O)(c2ccccc2)[C@H]2CCCC[C@@H]21`: the IC50 on Cannabinoid receptor 2 [1] is 1290 nM; at Cannabinoid receptor 1 [2] it was above 17000 nM.
With `CS(=O)(=O)c1ccc([C@@]2(O)CCN(C(=O)c3ccccc3)[C@H]3CCCC[C@@H]32)cc1`, the Emax (in general, the size of the effect at its maximum, as opposed to the concentration needed) at Cannabinoid receptor 2 [3] is 56%. Also, on Cannabinoid receptor 2 [1], the half-maximal inhibitory concentration (IC50) was determined as 106 nM.
The matching figures for `COc1ccc([C@@]2(O)CCN(C(=O)c3ccccc3)[C@H]3CCCC[C@@H]32)cc1`: 66% and 358 nM.
As to `O=C(c1ccccc1)N1CC[C@](O)(c2cccnc2)[C@H]2CCCC[C@@H]21`, the Emax at Cannabinoid receptor 2 [3] came to 86%. For the same compound, the IC50 at Cannabinoid receptor 2 [1] was determined as 938 nM.
The matching figures for `O=C(c1ccccc1)N1CC[C@](O)(c2ccc(Cl)cc2)[C@H]2CCCC[C@@H]21`: 88% and 155 nM.
The matching figures for `O=C(c1ccccc1)N1CC[C@](O)(c2cccc(Cl)c2)[C@H]2CCCC[C@@H]21`: 69% and 493 nM.
The matching figures for `N#Cc1cccc([C@@]2(O)CCN(C(=O)c3ccccc3)[C@H]3CCCC[C@@H]32)c1`: 85% and 1050 nM.
In the case of `CS(=O)(=O)c1cccc([C@@]2(O)CCN(C(=O)c3ccccc3)[C@H]3CCCC[C@@H]32)c1`, the Emax at Cannabinoid receptor 2 [3] was 52%. For the same compound, the IC50 on Cannabinoid receptor 2 [1] was 338 nM.
Consider `O=C(c1ccccc1)N1CC[C@](O)(c2cccc(C(F)(F)F)c2)[C@H]2CCCC[C@@H]21`, for which the Emax on Cannabinoid receptor 2 [3] is -16%. The 50% inhibitory concentration (IC50) at Cannabinoid receptor 2 [1] came out at 810 nM.
The matching figures for `O=C(c1ccccc1)N1CC[C@](O)(c2ccccn2)[C@H]2CCCC[C@@H]21`: 65% and 1360 nM.
Consider `O=C(c1cccc2[nH]ncc12)N1CCC(O)(c2ccccc2)[C@@H]2CCCC[C@@H]21` (stereo partly drawn) [listing 1 of 2 here], for which the IC50 turned out to be 4.9 nM at Cannabinoid receptor 2 [1] and 4250 nM at Cannabinoid receptor 1 [2].
On to `O=C(c1cc(-c2ccccc2F)[nH]n1)N1CC[C@](O)(c2ccccc2)[C@H]2CCCC[C@@H]21`, for which the Emax at Cannabinoid receptor 2 [3] was found to be 81%; at Cannabinoid receptor 1 [4] it was 56%.
The matching figures for `O=C(c1cccc2[nH]ncc12)N1CCC(O)(c2ccccc2)[C@@H]2CCCC[C@@H]21` (stereo partly drawn) [listing 2 of 2 here]: 100% and 95%.
For the compound `O=C(c1csc(-c2ccncc2)n1)N1CCC(O)(c2ccccc2)[C@@H]2CCCC[C@@H]21` (stereo partly drawn) [listing 2 of 2 here], the Emax at Cannabinoid receptor 2 [3] was 77% and 89%; on Cannabinoid receptor 1 [4], 10% and 3%.
Turning to `CN1CCCCC1C(=O)N1CC[C@@](O)(c2ccccc2)[C@@H]2CCCC[C@@H]21` (mixture of isomers), at Cannabinoid receptor 2 [3], the Emax turned out to be 100%. Further, the results for the IC50 on Cannabinoid receptor 2 [1] and on Cannabinoid receptor 1 [2] were 56 nM and above 17000 nM, respectively.
As for `O=C(C1CNCCN1)N1CC[C@@](O)(c2ccccc2)[C@@H]2CCCC[C@@H]21` (mixture of isomers), on Cannabinoid receptor 2 [3], the Emax was found to be 91%. Moreover, the IC50 at Cannabinoid receptor 2 [1] is 62 nM; at Cannabinoid receptor 1 [2], above 17000 nM.
As to `CN1CC(C(=O)N2CC[C@@](O)(c3ccccc3)[C@@H]3CCCC[C@@H]32)CCC1=O` (mixture of isomers), the Emax at Cannabinoid receptor 2 [3] is 99%. Further, the IC50 on Cannabinoid receptor 2 [1] is 135 nM; on Cannabinoid receptor 1 [2] it was above 17000 nM.
The matching figures for `O=C1CC(C(=O)N2CC[C@@](O)(c3ccccc3)[C@@H]3CCCC[C@@H]32)CN1` (mixture of isomers): 89%, 3470 nM and above 17000 nM.
The matching figures for `O=C1CCC(C(=O)N2CC[C@@](O)(c3ccccc3)[C@@H]3CCCC[C@@H]32)N1` (mixture of isomers): 102%, 193 nM and above 17000 nM.
`O=C(c1ccon1)N1CC[C@@](O)(c2ccccc2)[C@@H]2CCCC[C@@H]21` (racemic): the Emax at Cannabinoid receptor 2 [3] was found to be 102%. The IC50 was 11 nM on Cannabinoid receptor 2 [1] and above 17000 nM on Cannabinoid receptor 1 [2].
On to `O=C(c1ccncc1F)N1CC[C@@](O)(c2ccccc2)[C@@H]2CCCC[C@@H]21` (racemic), for which the Emax at Cannabinoid receptor 2 [3] turned out to be 99%. Besides, the half-maximal inhibitory concentration (IC50) was 6.3 nM at Cannabinoid receptor 2 [1] and above 17000 nM on Cannabinoid receptor 1 [2].
The matching figures for `Cn1ccnc1C(=O)N1CC[C@@](O)(c2ccccc2)[C@@H]2CCCC[C@@H]21` (racemic): 100%, 124 nM and above 17000 nM.
The matching figures for `Cc1cccc(C(=O)N2CC[C@@](O)(c3ccccc3)[C@@H]3CCCC[C@@H]32)n1` (racemic): 99%, 6.1 nM and above 17000 nM.
With `O=C(c1ccc(OCC(F)(F)F)nc1)N1CC[C@@](O)(c2ccccc2)[C@@H]2CCCC[C@@H]21` (racemic), the Emax on Cannabinoid receptor 2 [3] was determined as 100%. The 50% inhibitory concentration (IC50) was 16 nM on Cannabinoid receptor 2 [1] and above 17000 nM at Cannabinoid receptor 1 [2].
The matching figures for `O=C(c1nnc[nH]1)N1CC[C@@](O)(c2ccccc2)[C@@H]2CCCC[C@@H]21` (racemic): 101%, 282 nM and above 17000 nM.
The matching figures for `O=C(c1ccc(C2CC2)nc1)N1CC[C@@](O)(c2ccccc2)[C@@H]2CCCC[C@@H]21` (racemic): 96%, 12 nM and above 17000 nM.
The matching figures for `CN1CCC(C(=O)N2CC[C@@](O)(c3ccccc3)[C@@H]3CCCC[C@@H]32)CC1` (racemic): 98%, 395 nM and above 17000 nM.
Consider `O=C([C@@H]1C[C@@H](O)CCN1)N1CC[C@@](O)(c2ccccc2)[C@@H]2CCCC[C@@H]21` (racemic), for which, at Cannabinoid receptor 2 [3], the Emax is 87%. Moreover, the IC50 on Cannabinoid receptor 2 [1] is 2180 nM; at Cannabinoid receptor 1 [2], above 17000 nM.
The matching figures for `O=C(c1cscn1)N1CC[C@@](O)(c2ccccc2)[C@@H]2CCCC[C@@H]21` (racemic): 101%, 41 nM and above 17000 nM.
As to `O=C(c1ncccn1)N1CC[C@@](O)(c2ccccc2)[C@@H]2CCCC[C@@H]21` (racemic), the Emax at Cannabinoid receptor 2 [3] came out at 101%. Also, the IC50 on Cannabinoid receptor 2 [1] is 29 nM; on Cannabinoid receptor 1 [2], above 17000 nM.
The matching figures for `O=C(c1ccc(C(F)(F)F)nc1)N1CC[C@@](O)(c2ccccc2)[C@@H]2CCCC[C@@H]21` (racemic): 96%, 12 nM and above 17000 nM.
The matching figures for `O=C(c1ccncn1)N1CC[C@@](O)(c2ccccc2)[C@@H]2CCCC[C@@H]21` (racemic): 103%, 140 nM and above 17000 nM.
The matching figures for `O=C(c1cn(CC(F)(F)F)cn1)N1CC[C@@](O)(c2ccccc2)[C@@H]2CCCC[C@@H]21` (racemic): 104%, 26 nM and above 17000 nM.
Turning to `Cc1ccc(C(=O)N2CC[C@@](O)(c3ccccc3)[C@@H]3CCCC[C@@H]32)cn1` (racemic), the Emax at Cannabinoid receptor 2 [3] is 99%.
For `O=C(c1cccc2[nH]ncc12)N1CCC(O)(c2ccccc2)[C@@H]2CCCC[C@@H]21` (single isomer, unassigned) [listing 1 of 2 here], the concentration for half-maximal inhibition (IC50) at Cannabinoid receptor 2 [1] was 1.6 nM; on Cannabinoid receptor 1 [2] it was above 17000 nM.
Consider `O=C(c1cccc2[nH]ncc12)N1CCC(O)(c2ccccc2)[C@@H]2CCCC[C@@H]21` (single isomer, unassigned) [listing 2 of 2 here], for which the Emax is 100% on Cannabinoid receptor 2 [3] and 28% on Cannabinoid receptor 1 [4].
For `O=C(c1csc(-c2ccncc2)n1)N1CCC(O)(c2ccccc2)[C@@H]2CCCC[C@@H]21` (single isomer, unassigned; form 1) [listing 1 of 2 here], the values for the IC50 at Cannabinoid receptor 2 [1] and at Cannabinoid receptor 1 [2] were 0.55 nM and above 17000 nM, respectively.
In the case of `O=C(c1csc(-c2ccncc2)n1)N1CCC(O)(c2ccccc2)[C@@H]2CCCC[C@@H]21` (single isomer, unassigned; form 1) [listing 2 of 2 here], the results for the Emax at Cannabinoid receptor 2 [3] and at Cannabinoid receptor 1 [4] were 100% and 12%, respectively.
Regarding `O=C(c1csc(-c2ccncc2)n1)N1CCC(O)(c2ccccc2)[C@@H]2CCCC[C@@H]21` (single isomer, unassigned; form 2) [listing 1 of 2 here], the IC50 on Cannabinoid receptor 2 [1] is 7.9 nM; at Cannabinoid receptor 1 [2], above 17000 nM.
Take `O=C(c1csc(-c2ccncc2)n1)N1CCC(O)(c2ccccc2)[C@@H]2CCCC[C@@H]21` (single isomer, unassigned; form 2) [listing 2 of 2 here]: the figures for the Emax on Cannabinoid receptor 2 [3] and on Cannabinoid receptor 1 [4] were 98% and 18%, respectively.
On to `O=C(c1csc(-c2ccncc2)n1)N1CCC(O)(c2ccccc2)[C@@H]2CCCC[C@@H]21` (single isomer, unassigned; form 3) [listing 1 of 2 here], for which the IC50 on Cannabinoid receptor 2 [1] is 388 nM; at Cannabinoid receptor 1 [2], above 17000 nM.
For the compound `O=C(c1csc(-c2ccncc2)n1)N1CCC(O)(c2ccccc2)[C@@H]2CCCC[C@@H]21` (single isomer, unassigned; form 3) [listing 2 of 2 here], the Emax came to 97% at Cannabinoid receptor 2 [3] and 51% at Cannabinoid receptor 1 [4].
Regarding `O=C(c1csc(-c2ccncc2)n1)N1CCC(O)(c2ccccc2)[C@@H]2CCCC[C@@H]21` (single isomer, unassigned; form 4) [listing 1 of 2 here], the IC50 on Cannabinoid receptor 2 [1] was above 17000 nM; on Cannabinoid receptor 1 [2], 930 nM.
With `O=C(c1csc(-c2ccncc2)n1)N1CCC(O)(c2ccccc2)[C@@H]2CCCC[C@@H]21` (single isomer, unassigned; form 4) [listing 2 of 2 here], the Emax was 19% on Cannabinoid receptor 2 [3] and 46% at Cannabinoid receptor 1 [4].
